≈ marks a conversion by molar mass, not a printed value.
Tests used:
Influenza A virus = assay: Antiviral activity against Influenza A virus H1N1 infected in MDCK cells assessed as inhibition of virus-induced cytopathic effect after 3 days by XTT assay; format: functional, organism-based; conditions: 72 h
Summary of the method: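 MDCK cells, trypsinized and seeded at 1.0 × 10^5 cells/mL, grown 24 h at 35 °C, 5% CO2 in MEM with 2% FCS plus antibiotics. Virus added for 1 h, then test substances at several concentrations in triplicate. After 3 days at 35 °C, XTT added for 3 h and OD492/OD690 read.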

HepG2 = assay: Cytotoxicity against human HepG2 cells after 3 days by MTT assay; format: functional, cell-based; conditions: HepG2, 72 h
Summary of the method: (§1)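 Freshly trypsinized cells were seeded at 5000-10 000 cells/well, with compounds added from DMSO stock, and cultured 3 days. Attached cells were then incubated with MTT (0.5 mg/mL, 1 h), solubilized in DMSO, and absorbance read at 550 nm.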

A549 = assay: Cytotoxicity against human A549 cells after 3 days by MTT assay; format: functional, cell-based; conditions: A549, 72 h; summary of the method: as §1
[1] = Cytotoxicity against human Hep3B cells after 3 days by MTT assay; format: functional, cell-based, Hep 3B2; conditions: 72 h; summary of the method: as §1
MCF7 = assay: Cytotoxicity against human MCF7 cells after 3 days by MTT assay; format: functional, cell-based; conditions: MCF7, 72 h; summary of the method: as §1
MDA-MB-231 = assay: Cytotoxicity against human MDA-MB-231 cells after 3 days by MTT assay; format: functional, cell-based; conditions: MDA-MB-231, 72 h; summary of the method: as §1
Ca9-22 = assay: Cytotoxicity against human Ca9-22 cells after 3 days by MTT assay; format: functional, cell-based; conditions: Ca9-22, 72 h; summary of the method: as §1

CC1=CC(=O)[C@@H]2C(C)(C)C(=O)CC[C@@]2(C)[C@@H]1COc1ccc2ccc(=O)oc2c1
IC50 (Influenza A virus): 0.32 µg/mL (≈ 0.811 µM)
IC90 (Influenza A virus): 0.37 µg/mL (≈ 0.938 µM)

C/C(=C\COc1ccc2ccc(=O)oc2c1)CC/C=C(\C)CC[C@@H](O)C(C)(C)O
IC50 (HepG2): > 20 µg/mL
IC50 (A549): 11 µg/mL (≈ 27.4 µM)
IC50 [1]: > 20 µg/mL
IC50 (MCF7): 14.3 µg/mL (≈ 35.6 µM)
IC50 (Influenza A virus): 0.99 µg/mL (≈ 2.47 µM)
IC90 (Influenza A virus): 2.05 µg/mL (≈ 5.12 µM)
IC50 (MDA-MB-231): > 20 µg/mL
IC50 (Ca9-22): > 20 µg/mL

CC(C)=CCC/C(C)=C/[C@@H](O)C/C(C)=C/COc1ccc2ccc(=O)oc2c1
IC50 (Influenza A virus): 0.36 µg/mL (≈ 0.941 µM)
IC90 (Influenza A virus): 0.62 µg/mL (≈ 1.62 µM)

CC(=O)OC(CC=C(C)C)/C(C)=C/[C@@H](O)C/C(C)=C/COc1ccc2ccc(=O)oc2c1 (stereo partly drawn)
IC50 (HepG2): 15.6 µg/mL (≈ 35.4 µM)
IC50 (A549): > 20 µg/mL
IC50 [1]: 9.82 µg/mL (≈ 22.3 µM)
IC50 (MCF7): > 20 µg/mL
IC50 (Influenza A virus): 0.81 µg/mL (≈ 1.84 µM)
IC90 (Influenza A virus): 1.56 µg/mL (≈ 3.54 µM)
IC50 (MDA-MB-231): > 20 µg/mL
IC50 (Ca9-22): 14.2 µg/mL (≈ 32.3 µM)

NC12CC3CC(CC(C3)C1)C2 [AMANTADINE]
IC50 (Influenza A virus): 0.92 µg/mL (≈ 6.08 µM)

CC1=CC[C@@H]2C(C)(C)[C@@H](O)CC[C@@]2(C)[C@@H]1COc1ccc2ccc(=O)oc2c1 [CONFEROL]
IC50 (HepG2): 0.51 µg/mL (≈ 1.33 µM)
IC50 (A549): 9.08 µg/mL (≈ 23.7 µM)
IC50 [1]: 2.63 µg/mL (≈ 6.88 µM)
IC50 (MCF7): 3.38 µg/mL (≈ 8.84 µM)
IC50 (Influenza A virus): 0.47 µg/mL (≈ 1.23 µM)
IC90 (Influenza A virus): 0.83 µg/mL (≈ 2.17 µM)
IC50 (MDA-MB-231): > 20 µg/mL
IC50 (Ca9-22): 6.83 µg/mL (≈ 17.9 µM)

COc1cccc2c1C(=O)c1c(O)c3c(c(O)c1C2=O)C[C@@](O)(C(=O)CO)C[C@@H]3O[C@H]1C[C@H](N)[C@H](O)[C@H](C)O1 [DOXORUBICIN]
IC50 (HepG2): 0.16 µg/mL (≈ 0.294 µM)
IC50 (A549): 0.35 µg/mL (≈ 0.644 µM)
IC50 [1]: 0.41 µg/mL (≈ 0.754 µM)
IC50 (MCF7): 0.43 µg/mL (≈ 0.791 µM)
IC50 (Ca9-22): 0.14 µg/mL (≈ 0.258 µM)

C=C1CC[C@@H]2C(C)(C)[C@H](O)CC[C@@]2(C)[C@H]1COc1ccc2ccc(=O)oc2c1 [FARNESIFEROL A]
IC50 (HepG2): 14.9 µg/mL (≈ 38.9 µM)
IC50 (A549): 15.8 µg/mL (≈ 41.3 µM)
IC50 [1]: 7.66 µg/mL (≈ 20 µM)
IC50 (MCF7): 15.6 µg/mL (≈ 40.7 µM)
IC50 (Influenza A virus): 0.51 µg/mL (≈ 1.33 µM)
IC90 (Influenza A virus): 0.64 µg/mL (≈ 1.67 µM)
IC50 (MDA-MB-231): 19 µg/mL (≈ 49.7 µM)
IC50 (Ca9-22): 12.1 µg/mL (≈ 31.6 µM)

C/C(=C\COc1ccc2ccc(=O)oc2c1)CC[C@@H]1C(C)(C)[C@H]2CC[C@]1(C)O2 [FARNESIFEROL C]
IC50 (Influenza A virus): 0.29 µg/mL (≈ 0.758 µM)
IC90 (Influenza A virus): 0.5 µg/mL (≈ 1.31 µM)

CCC(C)SSC/C=C/OS(C)=O (stereo not drawn) [FOETISULFIDE C]
IC50 (HepG2): > 20 µg/mL
IC50 (A549): 9.14 µg/mL (≈ 38 µM)
IC50 [1]: 19.2 µg/mL (≈ 79.9 µM)
IC50 (MCF7): > 20 µg/mL
IC50 (MDA-MB-231): > 20 µg/mL
IC50 (Ca9-22): 16.5 µg/mL (≈ 68.5 µM)

CC(C)=C1CC[C@H](C)[C@](C)(COc2ccc3ccc(=O)oc3c2)[C@H]1CCC(=O)O [GALBANIC ACID]
IC50 (Influenza A virus): 0.45 µg/mL (≈ 1.13 µM)

C[C@@H]1C[C@@H](O)[C@]2(C)[C@@H](C)C(=O)CC[C@H]2[C@]1(C)COc1ccc2ccc(=O)oc2c1 [KAMOLONOL]
IC50 (HepG2): > 20 µg/mL
IC50 (A549): > 20 µg/mL
IC50 [1]: 17.9 µg/mL (≈ 45 µM)
IC50 (MCF7): > 20 µg/mL
IC50 (MDA-MB-231): > 20 µg/mL
IC50 (Ca9-22): > 20 µg/mL

CC1=CC(=O)[C@@H]2C(C)(C)[C@H](O)CC[C@@]2(C)[C@@H]1COc1ccc2ccc(=O)oc2c1 [LIGUPERSIN A]
IC50 (Influenza A virus): 0.86 µg/mL (≈ 2.17 µM)
IC90 (Influenza A virus): 1.75 µg/mL (≈ 4.41 µM)

COC(=O)CC[C@H]1C(=C(C)C)CC[C@H](C)[C@]1(C)COc1ccc2ccc(=O)oc2c1 [METHYL GALBANATE]
IC50 (HepG2): 8.42 µg/mL (≈ 20.4 µM)
IC50 (A549): > 20 µg/mL
IC50 [1]: 4.33 µg/mL (≈ 10.5 µM)
IC50 (MCF7): > 20 µg/mL
IC50 (Influenza A virus): 0.26 µg/mL (≈ 0.63 µM)
IC50 (MDA-MB-231): > 20 µg/mL
IC50 (Ca9-22): 19.1 µg/mL (≈ 46.3 µM)

C=C1CC[C@]2(C)C(C)(C)[C@@H](OC(C)=O)CC[C@]2(C)[C@H]1COc1ccc2ccc(=O)oc2c1 [POLYANTHININ]
IC50 (HepG2): 10.4 µg/mL (≈ 23.8 µM)
IC50 (A549): 12.3 µg/mL (≈ 28 µM)
IC50 [1]: 5.9 µg/mL (≈ 13.5 µM)
IC50 (MCF7): 9.94 µg/mL (≈ 22.7 µM)
IC50 (MDA-MB-231): 15.7 µg/mL (≈ 35.8 µM)
IC50 (Ca9-22): 12.7 µg/mL (≈ 28.9 µM)

COc1cc(C=O)ccc1O [VANILLIN]
IC50 (HepG2): > 20 µg/mL
IC50 (A549): 16.4 µg/mL (≈ 108 µM)
IC50 [1]: > 20 µg/mL
IC50 (MCF7): 15.7 µg/mL (≈ 103 µM)
IC50 (MDA-MB-231): > 20 µg/mL
IC50 (Ca9-22): > 20 µg/mL
